Test results published in ChEMBL document CHEMBL1759987, “2-Acylamino-5-chlorobenzophenones with enhanced selectivity towards malaria parasites” (Eur J Med Chem, 2011).

How the values were obtained:
[1] = Selectivity index, CC50 for HeLa cells to IC50 for Plasmodium falciparum; format: functional
Plasmodium falciparum = experiment: Antiplasmodial activity against multidrug- resistant Plasmodium falciparum Dd2 assessed as inhibition of [3H]hypoxanthine incorporation after 72 hrs; format: functional, organism-based
Method in brief: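 Dd2 parasites kept in continuous culture and sorbitol-synchronized, then exposed to a range of concentrations for 72 h. Growth read by [3H]-hypoxanthine incorporation and converted to percent inhibition. IC50 taken from sigmoidal dose-response curves fitted with a Hill function. At least three independent repeats, reported as mean ± SEM.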

[2] = Cytotoxicity in human HeLa cells assessed as cell viability after 72 hrs; format: cell-based
Method in brief: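 HeLa cells grown in RPMI 1640 with 10% heat-inactivated FBS and gentamicin at 37 °C. About 10,000 cells seeded per well, preincubated 48 h without compound. DMSO stocks (10 mg/ml) diluted 1:200 in medium and added, then 72 h at 37 °C, 5% CO2. Cells fixed with glutaraldehyde, stained with 0.05% methylene blue, eluted with 0.33 M HCl, OD read at 660 nm.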

| Structure (SMILES) | Ratio CC50/IC50 [1] | IC50 (Plasmodium falciparum) | CC50 at 72 h [2] |
| --- | --- | --- | --- |
| Cl.N[C@@H](C(=O)Nc1ccc(Cl)cc1C(=O)c1ccccc1)c1ccccc1 | 1 | 9.25 µM | 12 µM |
| Cl.N[C@H](C(=O)Nc1ccc(Cl)cc1C(=O)c1ccccc1)c1ccccc1 | 3 | > 16 µM | 43 µM |
| CC(C)(C)OC(=O)N[C@@H](C(=O)Nc1ccc(Cl)cc1C(=O)c1ccccc1)c1ccccc1 | 17 | 6.18 µM | > 108 µM |
| CC(C)(C)OC(=O)N[C@H](C(=O)Nc1ccc(Cl)cc1C(=O)c1ccccc1)c1ccccc1 | 13 | 8.47 µM | > 108 µM |
| CN1CCN(C(=O)N[C@@H](C(=O)Nc2ccc(Cl)cc2C(=O)c2ccccc2)c2ccccc2)CC1 | 45 | 1.35 µM | 60 µM |
| CC(C)(C)OC(=O)N1CCN(C(C(=O)Nc2ccc(Cl)cc2C(=O)c2ccccc2)c2ccccc2)CC1 (centres undefined) | 11 | 8.21 µM | > 94 µM |
| O=C(c1ccccc1)c1cc(Cl)ccc1NC(=O)C(c1ccccc1)N1CCSCC1 (racemic) | 10 | 11.5 µM | > 111 µM |
| O=C(c1ccccc1)c1cc(Cl)ccc1NC(=O)C(c1ccccc1)N1CCC(CCO)CC1 (racemic) | 1 | 15 µM | 19 µM |
| CCCN1CCN(C(C(=O)Nc2ccc(Cl)cc2C(=O)c2ccccc2)c2ccccc2)CC1 (racemic) | 6 | 6.23 µM | 38 µM |
| COC(=O)CN1CCN(C(C(=O)Nc2ccc(Cl)cc2C(=O)c2ccccc2)c2ccccc2)CC1 (racemic) | 33 | > 3 µM | > 99 µM |
| O=C(O)CN1CCN(C(C(=O)Nc2ccc(Cl)cc2C(=O)c2ccccc2)c2ccccc2)CC1 (racemic) | 34 | > 3 µM | > 102 µM |
| NC(=O)CN1CCN(C(C(=O)Nc2ccc(Cl)cc2C(=O)c2ccccc2)c2ccccc2)CC1 (racemic) | 22 | 3.32 µM | 65 µM |
| CC(C)NC(=O)CN1CCN(C(C(=O)Nc2ccc(Cl)cc2C(=O)c2ccccc2)c2ccccc2)CC1 (racemic) | 41 | 0.98 µM | 40 µM |
| CN(C)CCN1CCN(C(C(=O)Nc2ccc(Cl)cc2C(=O)c2ccccc2)c2ccccc2)CC1 (racemic) | 15 | 2.56 µM | 39 µM |
| O=C(c1ccccc1)c1cc(Cl)ccc1NC(=O)C(c1ccc(F)cc1)N1CCN(CCO)CC1 (racemic) | 45 | 0.84 µM | 38 µM |
| O=C(c1ccccc1)c1cc(Cl)ccc1NC(=O)C(c1ccc(C(F)(F)F)cc1)N1CCN(CCO)CC1 (racemic) | 28 | 0.6 µM | 17 µM |
| O=C(c1ccccc1)c1cc(Cl)ccc1NC(=O)C(c1ccc(Br)cc1)N1CCN(CCO)CC1 (racemic) | 31 | 0.56 µM | 17 µM |
| O=C(c1ccccc1)c1cc(Cl)ccc1NC(=O)C(c1ccc(-c2ccccc2)cc1)N1CCN(CCO)CC1 (racemic) | 59 | 0.28 µM | 16 µM |
| O=C(c1ccccc1)c1cc(Cl)ccc1NC(=O)C(c1cccc2ccccc12)N1CCN(CCO)CC1 (racemic) | 18 | 0.95 µM | 17 µM |

| Structure (SMILES) | Ratio CC50/IC50 [1] | IC50 (Plasmodium falciparum) | CC50 at 72 h [2] |
| --- | --- | --- | --- |
| O=C(c1ccccc1)c1cc(Cl)ccc1NC(=O)C(c1ccc2ccccc2c1)N1CCN(CCO)CC1 (racemic) | 94 | 0.18 µM | 17 µM |
| O=C(c1ccccc1)c1cc(Cl)ccc1NC(=O)C(c1ccccc1)N1CCOCC1 (racemic) | 6 | 6.72 µM | 39 µM |
| O=C(c1ccccc1)c1cc(Cl)ccc1NC(=O)C(c1ccccc1)N1CC[S+]([O-])CC1 (racemic) | 8 | 9.02 µM | 71 µM |
| O=C(c1ccccc1)c1cc(Cl)ccc1NC(=O)C(c1ccccc1)n1ccnc1 (racemic) | 12 | 4.51 µM | 55 µM |
| Cl.NC(C(=O)Nc1ccc(Cl)cc1C(=O)c1ccccc1)c1ccccc1 (racemic) | 6 | 6.71 µM | 37 µM |
| NC(CO)C(=O)Nc1ccc(Cl)cc1C(=O)c1ccccc1 (racemic) | – | > 20 µM | – |
| Cl.NC(Cc1ccccc1)C(=O)Nc1ccc(Cl)cc1C(=O)c1ccccc1 (racemic) | 3 | 14.1 µM | 38 µM |
| O=C(c1ccccc1)c1cc(Cl)ccc1NC(=O)C(c1ccccc1)N1CCN(c2ccccc2)CC1 (racemic) | 5 | > 20 µM | > 98 µM |
| O=C(c1ccccc1)c1cc(Cl)ccc1NC(=O)C(c1ccccc1)N1CCN(c2ccc([N+](=O)[O-])cc2)CC1 (racemic) | 5 | > 20 µM | > 90 µM |
| O=C(c1ccccc1)c1cc(Cl)ccc1NC(=O)C(c1ccccc1)N1CCN(Cc2ccccc2)CC1 (racemic) | 6 | > 20 µM | > 118 µM |
| O=CN1CCN(C(C(=O)Nc2ccc(Cl)cc2C(=O)c2ccccc2)c2ccccc2)CC1 (racemic) | 13 | 3.77 µM | 50 µM |
| CCOC(=O)N1CCN(C(C(=O)Nc2ccc(Cl)cc2C(=O)c2ccccc2)c2ccccc2)CC1 (racemic) | 15 | 4.26 µM | 64 µM |
| O=C(c1ccccc1)c1cc(Cl)ccc1NC(=O)C(c1ccccc1)N1CCN(CCO)CC1 (racemic) | 150 | 0.33 µM | 49 µM |
| O=C(c1ccccc1)c1cc(Cl)ccc1NC(=O)C(c1ccccc1)N1CCCCC1 (racemic) | 6 | 10.2 µM | 63 µM |
| O=C1CCN(C(C(=O)Nc2ccc(Cl)cc2C(=O)c2ccccc2)c2ccccc2)CC1 (racemic) | 4 | 7.43 µM | 27 µM |
| CN1CCN(C(C(=O)Nc2ccc(Cl)cc2C(=O)c2ccccc2)c2ccccc2)CC1 (racemic) | 18 | 3.54 µM | 63 µM |
| CCN1CCN(C(C(=O)Nc2ccc(Cl)cc2C(=O)c2ccccc2)c2ccccc2)CC1 (racemic) | 21 | 3.62 µM | 76 µM |
| CN1CCN(C(=O)NC(C(=O)Nc2ccc(Cl)cc2C(=O)c2ccccc2)c2ccccc2)CC1 (single isomer, unassigned) | 17 | 4.21 µM | 72 µM |
